# Assay results taken from ChEMBL document CHEMBL1138477, “8-(4-Methoxyphenyl)pyrazolo[1,5-a]-1,3,5-triazines: selective and centrally active corticotropin-releasing factor receptor-1 (CRF1) antagonists” (J Med Chem, 2009).
# Calls of active or inactive are those of the source.
# Columns and labels:
# [1] = Volume of distribution at steady state in Beagle dog at 5 mg/kg, iv; assay type: ADME, organism-based, Canis lupus familiaris; set-up: dose 5 mg/kg, route intravenous; details: in vivo, read-out: Vdss
# How it was run: (§1)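 Male beagle dogs (8.0-11.0 kg) dosed intravenously. Plasma sampled at 0.25, 0.5, 1, 2, 4, 6, 8, 12 and 24 h after dosing. Liquid–liquid extraction in hexane/ether, then LC/MS/MS assay (quantitation limit 1 ng/mL). Concentrations expressed as free base. Parameters obtained by noncompartmental analysis as for rat. Mean ± SD.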
# [2] = Cmax in Beagle dog at 5 mg/kg, po; assay type: ADME, organism-based, Canis lupus familiaris; set-up: dose 5 mg/kg, route oral; details: in vivo
# How it was run: (§2)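 Male beagle dogs (8.0-11.0 kg) dosed iv or po (5 mg/kg oral suspension in 0.5% methylcellulose with 1% Tween-80); plasma sampled 0.25-24 h; liquid-liquid extraction with hexane/ether, LC/MS/MS, quantitation limit 1 ng/mL (2.42 nM); noncompartmental parameters as free base.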
# [3] = Elimination half life in Beagle dog at 5 mg/kg, iv; assay type: ADME, organism-based, Canis lupus familiaris; set-up: dose 5 mg/kg, route intravenous; details: in vivo, read-out: beta t1/2 (converted); how it was run: as §2
# [4] = Tmax in Beagle dog at 5 mg/kg, po; assay type: ADME, organism-based, Canis lupus familiaris; set-up: dose 5 mg/kg, route oral; details: in vivo; how it was run: as §2
# [5] = Clearance in Beagle dog at 5 mg/kg, iv; assay type: ADME, organism-based, Canis lupus familiaris; set-up: dose 5 mg/kg, route intravenous; details: in vivo; how it was run: as §2
# [6] = Oral bioavailability in Beagle dog at 5 mg/kg; assay type: ADME, organism-based, Canis lupus familiaris; details: in vivo; how it was run: as §2
# [7] = Elimination half life in female Sprague-Dawley CD rat at 1 mg/kg, iv; assay type: ADME, organism-based; set-up: dose 1 mg/kg, route intravenous; details: in vivo, read-out: beta t1/2 (converted)
# How it was run: (§3)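 Sprague-Dawley CD rats: 1 mg/kg iv bolus in 20% ethanol/saline (apparent pH 3.4) to 3 males and 3 females; 5 mg/kg po in 0.5% methylcellulose with 1% Tween-80 to 3 males. Jugular blood into EDTA, predose to 32 h. Free base quantified by LC/MS after solid-phase extraction (range 5-5000 nM); noncompartmental analysis; F relative to iv.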
# [8] = tested on: Rattus norvegicus; experiment: Ex vivo receptor occupancy of CRF1 receptor in Sprague-Dawley rat brain at 30 mg/kg, po by [125I]sauvagine binding and autoradiography relative to control; assay type: functional
# How it was run: (§4)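 Sprague-Dawley rats dosed po at 0.3, 1, 3, 10, 30 mg/kg in the defensive-withdrawal vehicle and protocol; brains removed, sectioned, frozen at -80 °C, then ex vivo binding gave occupancy relative to vehicle-treated rats; mean ± SEM.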
# [9] = Elimination half life in male Sprague-Dawley CD rat at 1 mg/kg, iv; assay type: ADME, organism-based; set-up: dose 1 mg/kg, route intravenous; details: in vivo, read-out: beta t1/2 (converted); how it was run: as §3
# [10] = tested on: Rattus norvegicus; experiment: Ex vivo receptor occupancy of CRF1 receptor in Sprague-Dawley rat brain at 3 mg/kg, po by [125I]sauvagine binding and autoradiography relative to control; assay type: functional; how it was run: as §4
# [11] = tested on: Rattus norvegicus; experiment: Ex vivo receptor occupancy of CRF1 receptor in Sprague-Dawley rat brain at 10 mg/kg, po by [125I]sauvagine binding and autoradiography relative to control; assay type: functional; how it was run: as §4
# [12] = Clearance in female Sprague-Dawley CD rat at 1 mg/kg, iv; assay type: ADME, organism-based; set-up: dose 1 mg/kg, route intravenous; details: in vivo; how it was run: as §3
# [13] = Clearance in male Sprague-Dawley CD rat at 1 mg/kg, iv; assay type: ADME, organism-based; set-up: dose 1 mg/kg, route intravenous; details: in vivo; how it was run: as §3
# [14] = tested on: Rattus norvegicus; experiment: Toxicity in Sprague-Dawley rat assessed as time spent on rotarod at 30 mg/kg, po after 1 hr by rotarod test; assay type: organism-based; set-up: dose 30 mg/kg, route oral; details: in vivo
# How it was run: (§5)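 Male Sprague-Dawley rats received a single oral gavage dose of 30 mg/kg (free base weight) in 0.5% methocel–Tween-80 (99:1) or vehicle alone. Behaviour was assessed 1 h postdose, as time on the rotorod in seconds for the rotorod test and total distance travelled in cm for open-field locomotor activity. Values are mean ± SEM, n = 8 per group.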
# [15] = tested on: Rattus norvegicus; experiment: Anxiolytic-like activity in Sprague-Dawley rat assessed as decrease in latency to exit dark chamber at 10 mg/kg, po measured after 1 hr by defensive withdrawal test relative to control; assay type: functional; set-up: scale not given: the % may be the effect or the level left
# How it was run: (§6)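 Male Sprague-Dawley rats (180-300 g), individually housed; open field with cylindrical dark chamber; oral dosing in 0.25% Methocel 1 h before a 15 min session scored blind via video; latency to place all four paws in open field recorded, maximum 900 s; test doses 1.0, 3.0, 10, 30 mg/kg; positive control at 10 mg/kg; n = 12/dose; Kruskal-Wallis then Mann-Whitney U.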
# [16] = tested on: Rattus norvegicus; experiment: Anxiolytic-like activity in Sprague-Dawley rat assessed as decrease in latency to exit dark chamber at 30 mg/kg, po measured after 1 hr by defensive withdrawal test relative to control; assay type: functional; set-up: scale not given: the % may be the effect or the level left; how it was run: as §6
# [17] = tested on: Rattus norvegicus; experiment: Anxiolytic-like activity in Sprague-Dawley rat assessed as decrease in latency to exit dark chamber at 3 mg/kg, po measured after 1 hr by defensive withdrawal test relative to control; assay type: functional; set-up: scale not given: the % may be the effect or the level left; how it was run: as §6
# [18] = Tmax in male Sprague-Dawley CD rat at 5 mg/kg, po; assay type: ADME, organism-based; set-up: dose 5 mg/kg, route oral; details: in vivo; how it was run: as §3
# [19] = Volume of distribution at steady state in female Sprague-Dawley CD rat at 1 mg/kg, iv; assay type: ADME, organism-based; set-up: dose 1 mg/kg, route intravenous; details: in vivo, read-out: Vdss
# How it was run: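 Female Sprague-Dawley CD rats (n = 3) given a single 1 mg/kg iv bolus (free base) in 20% ethanol/physiological saline (apparent pH 3.4). Jugular vein blood taken into EDTA from predose to 32 h. Plasma assayed by solid-phase extraction and LC/MS with an internal standard (range 5–5000 nM). Noncompartmental analysis; mean ± SD.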
# [20] = tested on: Rattus norvegicus; experiment: Hepatic blood flow in iv dosed male Sprague-Dawley CD rat; assay type: ADME, organism-based, Liver; details: in vivo
# [21] = tested on: Rattus norvegicus; experiment: Toxicity in Sprague-Dawley rat assessed as total distance traveled at 30 mg/kg, po after 1 hr by open-field locomotor activity test; assay type: organism-based; set-up: dose 30 mg/kg, route oral; details: in vivo; how it was run: as §5
# [22] = Oral bioavailability in male Sprague-Dawley CD rat at 5 mg/kg relative to 1 mg/kg, iv dose; assay type: ADME, organism-based; details: in vivo; how it was run: as §3
# [23] = tested on: Rattus norvegicus; experiment: Ex vivo receptor occupancy of CRF1 receptor in Sprague-Dawley rat brain at 1 mg/kg, po by [125I]sauvagine binding and autoradiography relative to control; assay type: functional; how it was run: as §4
# [24] = tested on: Rattus norvegicus; experiment: Ex vivo receptor occupancy of CRF1 receptor in Sprague-Dawley rat brain at 0.3 mg/kg, po by [125I]sauvagine binding and autoradiography relative to control; assay type: functional; how it was run: as §4
# [25] = tested on: Rattus norvegicus; experiment: Anxiolytic-like activity in Sprague-Dawley rat assessed as increase in time spent in open arms at 30 mg/kg, po measured after 1 hr by elevated plus maze test; assay type: functional, organism-based; set-up: dose 30 mg/kg
# How it was run: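 Group-housed male Sprague-Dawley rats (180-300 g) dosed po in 0.25% Methocel 1 h before elevated plus maze; arm entry defined as all four paws in arm; percent time in open arms scored; test doses 1.0, 3.0, 10, 30 mg/kg; positive control at 18 mg/kg; n = 13-15/dose; mean ± SEM, ANOVA then Fisher's LSD.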
# [26] = tested on: Rattus norvegicus; experiment: Hepatic blood flow in iv dosed female Sprague-Dawley CD rat; assay type: ADME, organism-based, Liver; details: in vivo
# [27] = tested on: Rattus norvegicus; experiment: Ex vivo receptor occupancy of CRF1 receptor in po dosed Sprague-Dawley rat brain by [125I]sauvagine binding and autoradiography relative to control; assay type: functional; details: read-out: MED; how it was run: as §4
# [28] = Oral bioavailability in Beagle dog at 20 mg/kg; assay type: ADME, organism-based, Canis lupus familiaris; details: in vivo
# [29] = Cmax in Beagle dog at 20 mg/kg, po; assay type: ADME, organism-based, Canis lupus familiaris; set-up: dose 20 mg/kg, route oral; details: in vivo
# [30] = Volume of distribution at steady state in Beagle dog at 1 mg/kg, iv; assay type: ADME, organism-based, Canis lupus familiaris; set-up: dose 1 mg/kg, route intravenous; details: in vivo, read-out: Vdss; how it was run: as §1
# [31] = Tmax in Beagle dog at 20 mg/kg, po; assay type: ADME, organism-based, Canis lupus familiaris; set-up: dose 20 mg/kg, route oral; details: in vivo
# [32] = Elimination half life in Beagle dog at 1 mg/kg, iv; assay type: ADME, organism-based, Canis lupus familiaris; set-up: dose 1 mg/kg, route intravenous; details: in vivo, read-out: beta t1/2 (converted); how it was run: as §2
# [33] = Clearance in Beagle dog at 1 mg/kg, iv; assay type: ADME, organism-based, Canis lupus familiaris; set-up: dose 1 mg/kg, route intravenous; details: in vivo; how it was run: as §2
compound,measurement,setting,value
COCCN(CCOC)c1nc(C)nc2c(-c3cc(C)c(OC)cc3C)c(C)nn12,Vd,[1],23.7 L/kg
same,Cmax,[2],1.22 µM
same,half-life,[3],40.2 h
same,Tmax,[4],0.8 h
same,clearance,[5],0.66 L/h/kg
same,bioavailability,[6],48%
COCCN(CCOC)c1nc(C)nc2c(-c3ccc(OC)cc3C)c(C)nn12,half-life,[7],11.9 h
same,Activity,[8],82%
same,half-life,[9],9.7 h
same,Activity,[10],48%
same,Activity,[11],60%
same,clearance,[12],0.87 L/h/kg
same,Vd,[1],18.4 L/kg
same,Cmax,[2],2.38 µM
same,clearance,[13],1.2 L/h/kg
same,Time,[14],158 s
same,Activity,[15],73%
same,Activity,[16],59%
same,Activity,[17],62%
same,Tmax,[18],0.5 h
same,half-life,[3],27.3 h
same,Tmax,[4],0.5 h
same,Vd,[19],12.2 L/kg
same,clearance,[5],1.2 L/h/kg
same,QH,[20],3.3 L/h/kg
same,Activity,[21],4986 cm
same,bioavailability,[6],34%
same,bioavailability,[22],51%
same,Activity,[23],17%
same,Activity,[24],12%
same,Activity,[25],Active
same,QH,[26],3.3 L/h/kg
same,minimal effective dose,[27],3 mg/kg
CC[C@@H](C)Nc1nc(C)nc2c(-c3c(C)cc(OC)cc3OC)c(C)nn12,bioavailability,[28],4.7%
same,Cmax,[29],1.94 µM
same,Vd,[30],14.8 L/kg
same,Tmax,[31],4 h
same,half-life,[32],33.3 h
same,clearance,[33],0.6 L/h/kg
